Bioassay records: PubChem BioAssay, several laboratories
APJ agonist: APJ receptor agonism. CHO-K1 APJ PathHunter beta-arrestin, luminescence; 0% DMSO wells, 100% apelin. 0.11% of 330,000 active. P35414. AID 2520. activation, % at 20 µM;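 active = activation more than six SD over the plate average, tested at 20 µM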;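 also: 0% = DMSO alone and 100% = apelin-13 at 10 nM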
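Material: engineered CHO-K1 APJ arrestin reporter cells; amount: 1000 CHO-K1 reporter cells seeded per well; incubation: compound stimulation 90 min at 25 °C, detection 60 min; signal: luminescent beta-gal fragment complementation, chemiluminescent substrate; read-out basis: APJ agonist activity; controls: DMSO-only wells as negative, 10 nM Apelin-13 as positive control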
Beta2AR agonist: agonists of human beta-2 adrenergic receptor inducing internalization | AID 504454 | response, % (concentration not given with the values) | Am2.2-beta2AR cells, FAP receptor internalization, flow cytometry | P07550 | 0.43% of 340,000 active;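 active = response above a set limit, near 3 SD of response in nonfluorescent compounds, cut at about 42% in these data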
Target sequence (P07550 whole entry, looked up): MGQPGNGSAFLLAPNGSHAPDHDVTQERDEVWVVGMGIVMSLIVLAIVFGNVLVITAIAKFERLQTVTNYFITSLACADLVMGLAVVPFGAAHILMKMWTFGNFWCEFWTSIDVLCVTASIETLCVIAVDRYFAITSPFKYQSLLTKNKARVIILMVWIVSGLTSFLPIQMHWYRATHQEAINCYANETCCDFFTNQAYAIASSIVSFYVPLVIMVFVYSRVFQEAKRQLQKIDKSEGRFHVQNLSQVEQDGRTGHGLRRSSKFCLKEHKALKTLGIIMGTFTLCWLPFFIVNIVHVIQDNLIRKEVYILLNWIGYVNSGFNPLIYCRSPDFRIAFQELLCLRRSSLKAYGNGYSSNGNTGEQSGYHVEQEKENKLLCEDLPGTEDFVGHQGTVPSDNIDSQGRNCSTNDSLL
CCR6 antagonist: CCR6 (human) receptor antagonism; CHO-K1 CCR6 PathHunter beta-arrestin, luminescence, CCL20-stimulated; P51684; 0.49% of 340,000 active; inhibition, % at 20 µM; AID 493098;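 active = compounds whose inhibition of the agonist-driven luminescence signal at 20 µM reaches about 50%, limit read from the data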;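 also: cells stimulated with CCL20 at 14 nM final; plate controls were DMSO with CCL20 for no effect and DMSO without agonist for full effect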
APJ antagonist: blocks the human apelin receptor APJ; P35414; CHO-K1 APJ beta-arrestin complementation, luminescence; inhibition, % at 20 µM; 0.32% of 330,000 active; AID 2521;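 active = inhibition above about 40% at 20 µM, limit read from the data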;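 also: cells challenged with 10 nM apelin-13 agonist together with compound; plate controls were apelin-13 plus DMSO wells for no effect and DMSO wells lacking apelin-13 for full effect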
CXCR6 inh: inhibitors of human CXCR6 receptor; 0.36% of 360,000 active; inhibition, % at 20 µM; CHO-K1 PathHunter CXCR6 beta-arrestin, luminescence; O00574; AID 602244; in the data active = inhibition above about 34%, passing the limit was not always enough;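 also: antagonist mode with CXCL16 agonist at 10 nM final; 0% = 10 nM CXCL16 with DMSO and 100% = unstimulated wells without agonist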
PfGluPho inh: PfG6PD (Plasmodium falciparum) enzyme inhibition. inhibition, % at 20 µM. 0.78% of 350,000 active. PfGluPho enzyme, NADPH resazurin-diaphorase fluorescence;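 active = inhibition reaching at least a set limit at 20 µM in the primary screen, cut at about 59% in these data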;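 also: 0% = DMSO wells with substrate and 100% = DMSO wells lacking glucose-6-phosphate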
PfG6PD confirm: confirmation of Plasmodium falciparum G6PD inhibitors | recombinant PfGluPho, NADPH-diaphorase-resazurin fluorescence | 34% of 2,400 active | inhibition, % at 20 µM | AID 504753 | shares compounds with PfGluPho inh;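 active = inhibition of at least 50% at 20 µM in any single replicate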;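 also: 0% = DMSO with substrate and 100% = DMSO lacking glucose-6-phosphate substrate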
Diaphorase 10uM: counter-screen for P. falciparum G6PD inhibitors: diaphorase inhibitors, oxidizers | shares compounds with PfGluPho inh | diaphorase-coupled resazurin reduction, fluorescence, NADPH 10 uM | inhibition, % at 20 µM | 39% of 820 active;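 active = average inhibition reaching 50% or more with the compound at 20 µM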;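 also: resorufin red fluorescence formed as diaphorase reduces resazurin using NADPH; 0% = DMSO with enzyme and 100% = DMSO without enzyme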
Diaph ctr 30uM: counter-screen for P. falciparum G6PD inhibitors: diaphorase inhibitors, oxidizers; shares compounds with PfGluPho inh; Diaphorase/resazurin coupled assay, resorufin fluorescence, 30 uM NADPH; inhibition, % at 20 µM; 29% of 820 active;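 active = inhibition averaging 50% or more, tested at 20 µM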;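 also: 0% = DMSO with enzyme and 100% = DMSO wells lacking diaphorase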
* hit, by the source's call. Most compounds without a hit are left out; they make up all but 1.7% or so of the library.

`Cn1ncc(Cl)c1C(=O)N/N=C/c1cccc(OC2CSC2)c1` gave APJ agonist 0, Beta2AR agonist -25, CCR6 antagonist 24, APJ antagonist 25, CXCR6 inh -1, PfGluPho inh 109*, PfG6PD confirm 85*, Diaphorase 10uM 76* and Diaph ctr 30uM 64*.
For CC(CNc1ccccc1O)C(=O)O (stereo unspecified) the results were APJ agonist 1, Beta2AR agonist 6, CCR6 antagonist 1, APJ antagonist -45, CXCR6 inh -10, PfGluPho inh 94*, PfG6PD confirm 70*, Diaphorase 10uM -4 and Diaph ctr 30uM 1.
`CCN(CC)c1ncnc2c1sc1nc(C)cc(C)c12` gave APJ agonist -1, Beta2AR agonist -11, CCR6 antagonist -4, APJ antagonist 9, CXCR6 inh 1, PfGluPho inh 72* and PfG6PD confirm 36.
`Cc1ccccc1-c1cnc(C(O)c2c(C)cccc2C)[nH]1` (stereo unspecified) gave CXCR6 inh 4.
Screening O=C(CNS(=O)(=O)c1ccc(Br)cc1)NC1CCCC1 returned APJ agonist 6, Beta2AR agonist -2, CCR6 antagonist 13, APJ antagonist 4, CXCR6 inh 1 and PfGluPho inh -15.
`C=CCN1C(=O)c2ccc(C(=O)OCC(=O)N(CC)c3c(N)n(Cc4ccccc4)c(=O)[nH]c3=O)cc2C1=O` gave Beta2AR agonist 10, CCR6 antagonist 0, CXCR6 inh -4 and PfGluPho inh -15.
Screening Cn1c(-c2ccc(Cl)nc2)nc2cc(Cl)ccc21 returned APJ agonist -1, Beta2AR agonist -6, CCR6 antagonist 18, APJ antagonist 18, CXCR6 inh -10, PfGluPho inh 49 and PfG6PD confirm 22.
For C=CCn1c(SCC(=O)N2CCOCC2)nc2ccccc2c1=O the results were APJ agonist -2, Beta2AR agonist -1, CCR6 antagonist 21, APJ antagonist 5, CXCR6 inh 1 and PfGluPho inh 0.
For COC(=O)c1c(NC(=O)c2ccc([N+](=O)[O-])o2)sc2c1CCN(C(C)C)C2 the results were APJ agonist 10, Beta2AR agonist 30, CCR6 antagonist 21, APJ antagonist -93, CXCR6 inh -9, PfGluPho inh 68* and PfG6PD confirm 20.
For CS(=O)(=O)Nc1cccc(NC(=O)c2cccc3c(-c4cccnc4)coc23)c1 the results were CXCR6 inh -17.
For CN(C(=O)c1cc2n(n1)C(C(F)(F)F)CC(c1ccco1)N2)c1ccccc1 (stereo unspecified) the results were APJ agonist -2, Beta2AR agonist -4, CCR6 antagonist -5, APJ antagonist 18, CXCR6 inh -10, PfGluPho inh 94*, PfG6PD confirm 66*, Diaphorase 10uM 80* and Diaph ctr 30uM 53*.
For COc1ccc(S(=O)(=O)Cc2ccc(C(=O)NCc3ccccc3)o2)cc1 the results were APJ agonist 3, Beta2AR agonist 1, CCR6 antagonist 7, APJ antagonist -2, CXCR6 inh 3 and PfGluPho inh 22.
`C[n+]1cccc2c(Br)ccc([O-])c21` gave APJ agonist 8, Beta2AR agonist 3, CCR6 antagonist -11, APJ antagonist -65, CXCR6 inh -32, PfGluPho inh 114* and PfG6PD confirm 17.
For CCOc1ccccc1/C=N/NC(=O)c1c(C)nc2ccc(Br)cn12 the results were APJ agonist -1, Beta2AR agonist 2, CCR6 antagonist 0, APJ antagonist 10, CXCR6 inh -2, PfGluPho inh 123*, PfG6PD confirm 98*, Diaphorase 10uM 93* and Diaph ctr 30uM 97*.
O=C(NCCN1CCOCC1)c1ccc(F)cc1 was read as APJ agonist -7, Beta2AR agonist -6, CCR6 antagonist 6, APJ antagonist 19, CXCR6 inh -2 and PfGluPho inh -9.
